Here are results for 26 compounds from ChEMBL document CHEMBL4834454 (Bioorg Med Chem, 2021).

Assay [1] has as its target T1, Cannabinoid receptor 1 (Homo sapiens, UniProt P21554). The assay is described as follows: Allosteric antagonist activity at human CB1 receptor expressed in CHO-RD-HGA16 cells overexpressing Galpha16 assessed as inhibition of CP55940-stimulated calcium mobilization preincubated for 15 mins followed by agonist addition and measured every 1 sec for 90 secs by Calcium-3 dye based FLIPR assay. Format: functional, cell-based. (A change in cytosolic calcium serves as a functional read-out for many receptors and channels.)

The target of assay [2] is T2, Cannabinoid receptor 2 (Homo sapiens, UniProt P34972). As to the kind of experiment: Antagonist activity at human CB2 receptor expressed in CHO-RD-HGA16 cells overexpressing Galpha16 assessed as inhibition of CP55940-stimulated calcium mobilization at 10 uM preincubated for 15 mins followed by agonist addition and measured every 1 sec for 90 secs by Calcium-3 dye based FLIPR assay. The class given is functional, cell-based. The settings on record: time 990.0 sec.

For assay [3], the target named is T2, Cannabinoid receptor 2. As to the kind of experiment: Antagonist activity at human CB2 receptor expressed in CHO-RD-HGA16 cells overexpressing Galpha16 assessed as inhibition of CP55940-stimulated calcium mobilization preincubated for 15 mins followed by agonist addition and measured every 1 sec for 90 secs by Calcium-3 dye based FLIPR assay. The class given is functional, cell-based.

Assay [4] has as its target T2, Cannabinoid receptor 2. The assay is described as follows: Agonist activity at human CB2 receptor expressed in CHO-RD-HGA16 cells overexpressing Galpha16 assessed as stimulation of calcium mobilization measured every 1 sec for 90 secs by Calcium-3 dye based FLIPR assay relative to Emax of CP55940. Format: functional, cell-based. The settings on record: time 90.0 sec. The gist of the method: (§1)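 Agonist screen. […] They were pretreated with vehicle (BSA/DMSO/EtOH buffer) for 15 min, and a single concentration of test compound was added at 10 s. Fluorescence (485/525 nm) was read for 90 s. RFU is expressed as % of CP55,940 Emax RFU. Line 1 uses hCB1 cells; line 2 uses hCB2 cells.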

The target of assay [5] is T1, Cannabinoid receptor 1. The assay is described as follows: biochemical.
In assay [6] the target is T1, Cannabinoid receptor 1. The assay is described as follows: Agonist activity at human CB1 receptor expressed in CHO-RD-HGA16 cells overexpressing Galpha16 assessed as stimulation of calcium mobilization measured every 1 sec for 90 secs by Calcium-3 dye based FLIPR assay relative to Emax of CP55940. The class given is functional, cell-based. Conditions: time 90.0 sec. The gist of the method: as §1

For assay [7], the target named is T1, Cannabinoid receptor 1. As to the kind of experiment: Allosteric antagonist activity at N-terminal 3HA-tagged human CB1 receptor expressed in HEK293 cells assessed as reduction in CP55940-stimulated inhibition of forskolin-induced cAMP accumulation measured for 20 mins by BRET assay. The class given is functional, cell-based. A general note: Changes in cAMP serve as a functional read-out for many G protein-coupled receptors.

A word on the IC50: it is the midpoint of a concentration-inhibition curve. By inhibition is commonly meant the drop in the measured response relative to a control, in per cent.

T1 sequence (P21554 whole entry): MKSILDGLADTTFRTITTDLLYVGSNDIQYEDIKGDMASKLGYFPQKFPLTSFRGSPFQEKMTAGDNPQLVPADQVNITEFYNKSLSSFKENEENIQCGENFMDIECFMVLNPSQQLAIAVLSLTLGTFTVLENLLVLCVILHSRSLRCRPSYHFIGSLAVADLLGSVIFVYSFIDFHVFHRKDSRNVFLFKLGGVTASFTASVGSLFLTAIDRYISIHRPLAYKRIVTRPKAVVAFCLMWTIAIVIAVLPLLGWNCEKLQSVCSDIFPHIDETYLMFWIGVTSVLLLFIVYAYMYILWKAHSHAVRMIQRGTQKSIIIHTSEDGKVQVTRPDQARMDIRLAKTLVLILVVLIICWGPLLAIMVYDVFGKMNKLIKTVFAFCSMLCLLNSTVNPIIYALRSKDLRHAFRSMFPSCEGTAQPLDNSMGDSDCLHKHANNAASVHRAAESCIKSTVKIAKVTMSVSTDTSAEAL
T2 sequence (P34972 whole entry): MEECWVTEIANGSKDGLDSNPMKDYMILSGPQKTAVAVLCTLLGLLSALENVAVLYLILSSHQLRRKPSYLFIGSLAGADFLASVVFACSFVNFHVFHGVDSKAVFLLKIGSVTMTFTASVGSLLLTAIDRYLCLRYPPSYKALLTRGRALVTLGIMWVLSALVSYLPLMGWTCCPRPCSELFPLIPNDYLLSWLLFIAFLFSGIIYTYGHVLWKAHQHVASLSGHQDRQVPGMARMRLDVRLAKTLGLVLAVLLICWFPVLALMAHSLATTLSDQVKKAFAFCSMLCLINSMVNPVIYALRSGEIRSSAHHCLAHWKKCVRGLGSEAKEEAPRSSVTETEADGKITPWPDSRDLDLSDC

Take `O=C(NCCc1ccc(N2CCCCC2)cc1)Nc1ccc(Cl)cc1`: the half-inhibitory concentration (IC50) at Cannabinoid receptor 1 [1] is 0.794 µM; at Cannabinoid receptor 2 [3], greater than 10 µM; on Cannabinoid receptor 1 [5] it was 1.26 µM. For the same compound, the inhibition on Cannabinoid receptor 2 [2] was less than 50%. Besides, the Activity on Cannabinoid receptor 2 [4] is less than 10%.
Take `Cc1ccc(CCNC(=O)Nc2ccc(Cl)cc2)o1`: the Activity at Cannabinoid receptor 1 [6] is less than 30%; on Cannabinoid receptor 2 [4], less than 10%. Besides, the inhibition on Cannabinoid receptor 2 [2] is less than 50%. Besides, the IC50 at Cannabinoid receptor 2 [3] was greater than 10 µM.
For the compound `CN(C)c1ccc(CCNC(=O)Nc2ccc(Cl)cc2)cc1`, the IC50 was 0.251 µM on Cannabinoid receptor 1 [1], 2.51 µM on Cannabinoid receptor 1 [7], greater than 10 µM on Cannabinoid receptor 2 [3] and 15.8 µM on Cannabinoid receptor 1 [5]. Also, the Activity at Cannabinoid receptor 1 [6] was less than 30%; at Cannabinoid receptor 2 [4], less than 10%. Besides, at Cannabinoid receptor 2 [2], the inhibition is less than 50%.
As to `CCc1c(C(=O)NCCc2ccc(N3CCCCC3)cc2)[nH]c2ccc(Cl)cc12`, the half-inhibitory concentration (IC50) was 0.794 µM on Cannabinoid receptor 1 [1], 0.158 µM at Cannabinoid receptor 1 [7], greater than 10 µM at Cannabinoid receptor 2 [3] and 1 µM at Cannabinoid receptor 1 [5]. In addition, the inhibition at Cannabinoid receptor 2 [2] is less than 50%. The Activity on Cannabinoid receptor 2 [4] was less than 10%.
As for `CC(=O)NCCNC(=O)Nc1ccc(Cl)cc1`, the IC50 on Cannabinoid receptor 1 [1] is 1.58 µM; at Cannabinoid receptor 2 [3] it was greater than 10 µM. Besides, the Activity is less than 30% on Cannabinoid receptor 1 [6] and less than 10% at Cannabinoid receptor 2 [4]. Further, the inhibition on Cannabinoid receptor 2 [2] is less than 50%.
With `O=C(NCCc1ccsc1)Nc1ccc(Cl)cc1`, the Activity at Cannabinoid receptor 1 [6] is less than 30%; on Cannabinoid receptor 2 [4], less than 10%. Moreover, the inhibition on Cannabinoid receptor 2 [2] is less than 50%. For the same compound, the IC50 on Cannabinoid receptor 2 [3] was greater than 10 µM.
Take `O=C(NCCc1ccc(N2CCCC2)cc1)Nc1ccc(Cl)cc1`: the values for the IC50 on Cannabinoid receptor 1 [1], on Cannabinoid receptor 2 [3] and at Cannabinoid receptor 1 [5] were 0.794 µM, greater than 10 µM and 39.8 µM, respectively. For the same compound, the Activity at Cannabinoid receptor 1 [6] is less than 30%; on Cannabinoid receptor 2 [4], less than 10%. For the same compound, at Cannabinoid receptor 2 [2], the inhibition was less than 50%.
For the compound `O=C(NC[C@H]1C[C@@H]1c1ccccc1)Nc1ccc(Cl)cc1` (relative stereo), the Activity at Cannabinoid receptor 1 [6] was less than 30%; at Cannabinoid receptor 2 [4] it was less than 10%. Further, the inhibition at Cannabinoid receptor 2 [2] is less than 50%. On Cannabinoid receptor 2 [3], the IC50 is greater than 10 µM.
The corresponding values for `CN1CCN(CCNC(=O)Nc2ccc(Cl)cc2)CC1` are less than 30%, less than 10%, less than 50% and greater than 10 µM.
Take `O=C(Nc1ccc(Cl)cc1)Nc1cccc(-c2cccc(N3CCCC3)n2)c1`: the Activity at Cannabinoid receptor 1 [6] was less than 30%; on Cannabinoid receptor 2 [4], less than 10%. The IC50 at Cannabinoid receptor 2 [3] was greater than 10 µM.
`O=C(NCCc1ccncc1)Nc1ccc(Cl)cc1`: the Activity on Cannabinoid receptor 1 [6] is less than 30%; on Cannabinoid receptor 2 [4] it was less than 10%. In addition, the inhibition on Cannabinoid receptor 2 [2] is less than 50%. Further, at Cannabinoid receptor 2 [3], the IC50 is greater than 10 µM.
The corresponding values for `O=C(NCCN1CCOCC1)Nc1ccc(Cl)cc1` are less than 30%, less than 10%, less than 50% and greater than 10 µM.
For `O=C(NCCc1cccnc1)Nc1ccc(Cl)cc1`, the Activity on Cannabinoid receptor 1 [6] was less than 30%; on Cannabinoid receptor 2 [4], less than 10%. For the same compound, the inhibition at Cannabinoid receptor 2 [2] was less than 50%. On Cannabinoid receptor 2 [3], the IC50 is greater than 10 µM.
With `O=C(NCCCc1ccccc1)Nc1ccc(Cl)cc1`, the figures for the IC50 at Cannabinoid receptor 1 [1] and on Cannabinoid receptor 2 [3] were 3.98 µM and greater than 10 µM, respectively. Besides, the Activity was less than 30% on Cannabinoid receptor 1 [6] and less than 10% on Cannabinoid receptor 2 [4]. Also, on Cannabinoid receptor 2 [2], the inhibition is less than 50%.
For `O=C(NCCc1ccccn1)Nc1ccc(Cl)cc1`, the results for the IC50 on Cannabinoid receptor 1 [1] and on Cannabinoid receptor 2 [3] were 3.98 µM and greater than 10 µM, respectively. In addition, the Activity on Cannabinoid receptor 1 [6] is less than 30%; on Cannabinoid receptor 2 [4] it was less than 10%. Moreover, on Cannabinoid receptor 2 [2], the inhibition is less than 50%.
As to `O=C(NCCc1ccccc1)Nc1ccc(Cl)cc1`, the IC50 is 0.2 µM at Cannabinoid receptor 1 [1], 3.16 µM on Cannabinoid receptor 1 [7], greater than 10 µM on Cannabinoid receptor 2 [3] and 6.31 µM against Cannabinoid receptor 1 [5]. Also, the inhibition at Cannabinoid receptor 2 [2] was less than 50%. For the same compound, the Activity at Cannabinoid receptor 2 [4] is less than 10%.
Consider `O=C(NCC1(c2ccccc2)CC1)Nc1ccc(Cl)cc1`, for which the results for the IC50 at Cannabinoid receptor 1 [1] and at Cannabinoid receptor 2 [3] were 5.01 µM and greater than 10 µM, respectively. The Activity was less than 30% on Cannabinoid receptor 1 [6] and less than 10% on Cannabinoid receptor 2 [4]. Also, the inhibition at Cannabinoid receptor 2 [2] is less than 50%.
Take `O=C(NCCc1cccs1)Nc1ccc(Cl)cc1`: the Activity at Cannabinoid receptor 1 [6] is less than 30%; on Cannabinoid receptor 2 [4] it was less than 10%. For the same compound, on Cannabinoid receptor 2 [2], the inhibition was less than 50%. In addition, the IC50 on Cannabinoid receptor 2 [3] is greater than 10 µM.
Turning to `O=C(Nc1ccc(Cl)cc1)NC1(Cc2ccccc2)CC1`, the Activity is less than 30% on Cannabinoid receptor 1 [6] and less than 10% at Cannabinoid receptor 2 [4]. In addition, the inhibition on Cannabinoid receptor 2 [2] was less than 50%. On Cannabinoid receptor 2 [3], the IC50 was greater than 10 µM.
On the same counts, the results for `O=C(NCc1ccccc1)Nc1ccc(Cl)cc1` are less than 30%, less than 10%, less than 50% and greater than 10 µM.
Regarding `CC(C)(CNC(=O)Nc1ccc(Cl)cc1)c1ccccc1`, the Activity on Cannabinoid receptor 1 [6] was less than 30%; on Cannabinoid receptor 2 [4], less than 10%. The inhibition on Cannabinoid receptor 2 [2] was less than 50%. On Cannabinoid receptor 2 [3], the half-maximal inhibitory concentration (IC50) was greater than 10 µM.
The corresponding values for `O=C(NCC(F)(F)c1ccccc1)Nc1ccc(Cl)cc1` are less than 30%, less than 10%, less than 50% and greater than 10 µM.
As for `CCN(CC)c1ccc(CCNC(=O)Nc2ccc(Cl)cc2)cc1`, the results for the IC50 at Cannabinoid receptor 1 [1] and on Cannabinoid receptor 2 [3] were 3.16 µM and greater than 10 µM, respectively. Besides, the Activity is less than 30% at Cannabinoid receptor 1 [6] and less than 10% at Cannabinoid receptor 2 [4]. In addition, the inhibition at Cannabinoid receptor 2 [2] was less than 50%.
Consider `O=C(NCCN1CCCC1)Nc1ccc(Cl)cc1`, for which the Activity on Cannabinoid receptor 1 [6] is less than 30%; on Cannabinoid receptor 2 [4], less than 10%. Besides, on Cannabinoid receptor 2 [2], the inhibition was less than 50%. Also, the half-maximal inhibitory concentration (IC50) on Cannabinoid receptor 2 [3] was greater than 10 µM.
The corresponding values for `CC(C)(Cc1ccccc1)NC(=O)Nc1ccc(Cl)cc1` are less than 30%, less than 10%, less than 50% and greater than 10 µM.
As for `O=C(NCCN1CCCCC1)Nc1ccc(Cl)cc1`, the Activity at Cannabinoid receptor 1 [6] is less than 30%; at Cannabinoid receptor 2 [4] it was less than 10%. The inhibition on Cannabinoid receptor 2 [2] was less than 50%. The half-inhibitory concentration (IC50) on Cannabinoid receptor 2 [3] is greater than 10 µM.
